According to the RNAGym collection of RNA variant scans (doi:10.1126/science.aae0568):
Fewer inactive variants are shown than the library holds.

B1: tRNA (parent)
chain: GUUCCGUUGGCGUAAUGGUAACGCGUCUCCCUCCUAAGGAGAAGACUGCGGGUUCGAGUCCCGUACGGAACG

Variants of: B1
Assay: yeast fitness relative to wild type (ratio to wild type); higher = fitter; tRNA-Arg(CCU), competitive growth, 37 C, YPD
Outline: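 Changes in genotype frequencies gave Darwinian fitness relative to wild type. Frequencies were read by 100-nucleotide paired-end sequencing of gene amplicons before and after pooled Saccharomyces cerevisiae strains, carrying tRNA-Arg(CCU) gene variants at the native locus, were competed in YPD at 37°C for 24 hours in six replicates. A genotype was kept only with ≥ 100 starting reads, and estimates < 0.5 were set to 0.5.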
For G18A C49A, the yeast fitness was 0.606. G18A C49A G63A gave a yeast fitness of no more than 0.5. Variant G18A C49G has a yeast fitness of 0.74. In the case of G18A C49G C60G, the yeast fitness is reported as no more than 0.5. G18A C55U G56C A70G showed a yeast fitness of no more than 0.5. G18A C60U A65G gave a yeast fitness of no more than 0.5. For G18A C61G, the yeast fitness was 0.681. Work on G18A C61U yielded a yeast fitness of 0.696. Variant G18A C62G has a yeast fitness of 0.676. Work on G18A C62U yielded a yeast fitness of 0.712. With G18A C66A the yeast fitness was 0.516. G18A C66U showed a yeast fitness of 0.736. With G18A G23A C33A A65C the yeast fitness was 0.624. Work on G18A G23A G58C A70C yielded a yeast fitness of no more than 0.5. For G18A G23C C29U C31G, the yeast fitness was no more than 0.5. G18A G23C C30G A36U C60G gave a yeast fitness of no more than 0.5. G18A G25A C46U showed a yeast fitness of 0.508. Work on G18A G25A C46U C55G A69C yielded a yeast fitness of no more than 0.5. With G18A G25A C49U C62U the yeast fitness was no more than 0.5. In the case of G18A G25A G38A A57G, the yeast fitness is reported as no more than 0.5. Work on G18A G25C yielded a yeast fitness of 0.746. For G18A G25C A69C, the yeast fitness was 0.519. For G18A G38A, the yeast fitness was 0.73. For G18A G39A A40C A70U, the yeast fitness was no more than 0.5. With G18A G39C the yeast fitness was 0.757. G18A G41A C66G gave a yeast fitness of no more than 0.5. G18A G41C gave a yeast fitness of 0.658. With G18A G41C U53A the yeast fitness was 0.557. G18A G44A C62U gave a yeast fitness of no more than 0.5. G18A G44A G68A gave a yeast fitness of no more than 0.5. G18A G44A U54C G58A G67U gave a yeast fitness of no more than 0.5. For G18A G48A, the yeast fitness was 0.765. For G18A G48C C49A U53A G56A G58C, the yeast fitness was no more than 0.5. Variant G18A G50A C61U has a yeast fitness of no more than 0.5. Variant G18A G50A C62G has a yeast fitness of no more than 0.5. With G18A G50C the yeast fitness was 0.615. In the case of G18A G50C C55G, the yeast fitness is reported as no more than 0.5. With G18A G50C G58C C60U C66G the yeast fitness was no more than 0.5. For G18A G51A, the yeast fitness was 0.625. G18A G51C A65U showed a yeast fitness of no more than 0.5. With G18A G51C G63A the yeast fitness was no more than 0.5. G18A G52A A65C showed a yeast fitness of no more than 0.5. Variant G18A G52A C55G has a yeast fitness of 0.571. With G18A G52C G67U A69U the yeast fitness was no more than 0.5. Work on G18A G56A yielded a yeast fitness of 0.705. Variant G18A G56C has a yeast fitness of 0.521. With G18A G58A the yeast fitness was 0.765. Variant G18A G58C has a yeast fitness of 0.792. With G18A G58C A65U the yeast fitness was no more than 0.5. G18A G58C G68A showed a yeast fitness of no more than 0.5. With G18A G63A A69C the yeast fitness was 0.827. For G18A G68A, the yeast fitness was 0.795. In the case of G18A G68U, the yeast fitness is reported as 0.711. Work on G18A U19A yielded a yeast fitness of 0.594. G18A U19A C27G G39C showed a yeast fitness of no more than 0.5. Work on G18A U19A C61G yielded a yeast fitness of no more than 0.5. Variant G18A U19A G51C U64C has a yeast fitness of no more than 0.5. In the case of G18A U19A G56A C60U C61G, the yeast fitness is reported as no more than 0.5. Work on G18A U19A G63A yielded a yeast fitness of no more than 0.5. For G18A U19C C22G C24A G39C A45C, the yeast fitness was 0.619. With G18A U19C C22U the yeast fitness was 0.641. G18A U26A C27U C49U G58A A65G showed a yeast fitness of no more than 0.5. With G18A U26C A40C U54A the yeast fitness was no more than 0.5. Work on G18A U26G A40G U59G C62A yielded a yeast fitness of no more than 0.5. G18A U26G C55U C60G showed a yeast fitness of 0.512. Variant G18A U26G G48C A65G has a yeast fitness of no more than 0.5. Work on G18A U26G G50C C62A G63C yielded a yeast fitness of no more than 0.5. In the case of G18A U26G G50C G63C, the yeast fitness is reported as 0.589. Variant G18A U28A A42G A45C has a yeast fitness of no more than 0.5. With G18A U28C G50U the yeast fitness was no more than 0.5. Work on G18A U28C U47A yielded a yeast fitness of no more than 0.5. For G18A U32A, the yeast fitness was 0.513. With G18A U32A G44A A65C the yeast fitness was no more than 0.5. G18A U32A U53C showed a yeast fitness of no more than 0.5. G18A U32C A65G showed a yeast fitness of 0.535. In the case of G18A U35A A40G C61U, the yeast fitness is reported as no more than 0.5. Variant G18A U53A C62G has a yeast fitness of no more than 0.5. For G18A U53A C66U, the yeast fitness was no more than 0.5. In the case of G18A U53G, the yeast fitness is reported as no more than 0.5. Variant G18A U54A has a yeast fitness of 0.597. With G18C the yeast fitness was 0.659. Variant G18C A20G C29A C49U has a yeast fitness of no more than 0.5. With G18C A20G C29A G67A the yeast fitness was no more than 0.5. Variant G18C A20U C31U G48A C55U G68U has a yeast fitness of 0.586. With G18C A20U C34U A40C C49U U64C C66U the yeast fitness was 0.549. G18C A21C A69U gave a yeast fitness of no more than 0.5. For G18C A21C C30G C46G, the yeast fitness was no more than 0.5. For G18C A21G, the yeast fitness was 0.643. Variant G18C A21G A70C has a yeast fitness of 0.572. In the case of G18C A21G C27A C30U G38A, the yeast fitness is reported as 0.547. For G18C A21G C66A, the yeast fitness was no more than 0.5. Work on G18C A21G U47A G67C yielded a yeast fitness of 0.53. Work on G18C A21U C24U U28A yielded a yeast fitness of 0.629. Work on G18C A21U C27U yielded a yeast fitness of no more than 0.5. Variant G18C A21U C30G A69C has a yeast fitness of 0.555. G18C A36G gave a yeast fitness of 0.769. With G18C A36G A37C the yeast fitness was no more than 0.5. For G18C A36G C61A, the yeast fitness was no more than 0.5. G18C A36U showed a yeast fitness of 0.551. In the case of G18C A36U A57U, the yeast fitness is reported as no more than 0.5. With G18C A36U A70U the yeast fitness was no more than 0.5. G18C A36U C61A G63C gave a yeast fitness of no more than 0.5. In the case of G18C A37C, the yeast fitness is reported as 0.641. Work on G18C A37C C49G yielded a yeast fitness of 0.663. Work on G18C A37G yielded a yeast fitness of 0.577. G18C A37G G51A C61U C66A showed a yeast fitness of no more than 0.5. Work on G18C A37U G48C C49A yielded a yeast fitness of no more than 0.5. G18C A40C C61U gave a yeast fitness of no more than 0.5. In the case of G18C A40G A42G G58C, the yeast fitness is reported as no more than 0.5. Work on G18C A40U A70G yielded a yeast fitness of 0.632. For G18C A42C U54A, the yeast fitness was no more than 0.5. With G18C A43C C62A the yeast fitness was no more than 0.5. Work on G18C A43C G52A yielded a yeast fitness of 0.502. In the case of G18C A43U, the yeast fitness is reported as 0.674. G18C A45C showed a yeast fitness of 0.695. In the case of G18C A45C A65U, the yeast fitness is reported as no more than 0.5. In the case of G18C A45G G50U U53A, the yeast fitness is reported as no more than 0.5. In the case of G18C A45U G50C C55G U64C, the yeast fitness is reported as no more than 0.5. In the case of G18C A45U G56U U64A A69C, the yeast fitness is reported as 0.786. G18C A57C gave a yeast fitness of 0.627. For G18C A57G U59A C62U, the yeast fitness was no more than 0.5. For G18C A65C G68A, the yeast fitness was no more than 0.5. With G18C A65U the yeast fitness was 0.691. Variant G18C A69C has a yeast fitness of 0.642. Variant G18C A70G has a yeast fitness of 0.588. In the case of G18C A70U, the yeast fitness is reported as 0.737. Work on G18C C22A A45C C46U A65C yielded a yeast fitness of no more than 0.5. G18C C22A A65G showed a yeast fitness of no more than 0.5. G18C C22G gave a yeast fitness of 0.682. Variant G18C C22G A69C has a yeast fitness of no more than 0.5. In the case of G18C C22G C55A A70U, the yeast fitness is reported as no more than 0.5. Variant G18C C22G G39A has a yeast fitness of no more than 0.5. In the case of G18C C22U, the yeast fitness is reported as 0.558. In the case of G18C C22U C29A A42G, the yeast fitness is reported as 0.541. G18C C22U C31A C61G showed a yeast fitness of no more than 0.5. Variant G18C C22U C34G A43U has a yeast fitness of no more than 0.5. Work on G18C C22U C61U yielded a yeast fitness of no more than 0.5. G18C C22U U26G C30G C55G C66A gave a yeast fitness of no more than 0.5. Work on G18C C24A yielded a yeast fitness of no more than 0.5. For G18C C24A U32C, the yeast fitness was 0.55. G18C C24G A36C G38C U47C G58C gave a yeast fitness of no more than 0.5. For G18C C24G A70G, the yeast fitness was no more than 0.5. With G18C C24G C34U C49A the yeast fitness was no more than 0.5. In the case of G18C C24G C49G C61U, the yeast fitness is reported as no more than 0.5. G18C C24U showed a yeast fitness of 0.641. G18C C24U A40U C55U U59A gave a yeast fitness of 0.501. In the case of G18C C24U A40U G56A A65G C66U, the yeast fitness is reported as no more than 0.5. In the case of G18C C24U A43C C46U G63C C66U, the yeast fitness is reported as no more than 0.5. Work on G18C C27A yielded a yeast fitness of 0.555. For G18C C27A C55U G63C, the yeast fitness was no more than 0.5. In the case of G18C C27A U28A A42U, the yeast fitness is reported as no more than 0.5. For G18C C27G, the yeast fitness was 0.61. In the case of G18C C27G C46A G58A U59A, the yeast fitness is reported as no more than 0.5. Work on G18C C27G U28C U47C U59A A65G yielded a yeast fitness of 0.61. For G18C C27U, the yeast fitness was 0.71. G18C C27U A69C gave a yeast fitness of 0.502. Work on G18C C27U C55G yielded a yeast fitness of 0.67. Work on G18C C27U C62G G63A C66G A69G yielded a yeast fitness of no more than 0.5. Work on G18C C27U G38A G39C yielded a yeast fitness of 0.521. Work on G18C C29G A45G C66U A69C yielded a yeast fitness of no more than 0.5. Variant G18C C29G C31G A57C has a yeast fitness of 0.549. In the case of G18C C29G U47C, the yeast fitness is reported as no more than 0.5. For G18C C29U A37G, the yeast fitness was no more than 0.5. For G18C C29U A69C, the yeast fitness was no more than 0.5. G18C C29U C34U G58C gave a yeast fitness of no more than 0.5. G18C C29U C46U A57G gave a yeast fitness of 0.636. With G18C C29U C49G the yeast fitness was no more than 0.5.
